Each block holds one molecule with its values, some of them ahead of it.
Tests used:
[1] = tested on: Mus musculus; assay: Half life in homozygous cDNA-uPA chimeric SCID mouse bearing humanized hepatocytes infected with HCV assessed as 2'-deoxy-2'-spirooxetane uridine triphosphate at 50 to 200 mg/kg, po bid administered through gavage for 7 days; assay type: ADME, organism-based, Hepatocyte; conditions: 168 h
[2] = biological target: Cytochrome P450 3A4 (Homo sapiens, UniProt P08684); assay: Drug metabolism in baculovirus infected insect cell microsomes expressing human CYP3A4 assessed as CYP3A4-mediated intrinsic clearance per pmol CYP3A4 at 22.7 uM; assay type: ADME; conditions: recombinant enzyme
Procedure, shortened: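 Incubation at 22.7 µM with human CYP3A4 supersomes. Intrinsic clearance (µL/min.pmol P450) and half-life (min) were determined.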

[3] = tested on: Hepatocyte; assay: Prodrug conversion in mouse cryopreserved hepatocytes assessed as 2'-deoxy-2'-spirooxetane uridine triphosphate level per million cells at 10 uM after 24 hrs by LC-MS/MS analysis; assay type: ADME, cell-based
Procedure, shortened: (§1)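 Plated cryopreserved hepatocytes (study B) incubated with 10 µM unlabeled prodrug for 2, 8 or 24 h. Triphosphate measured in cell lysates and expressed as pmol/million hepatocytes. Quantification limit 2 ng/10^6 cells.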

[4] = tested on: Hepatocyte; assay: Prodrug conversion in human cryopreserved hepatocytes assessed as 2'-deoxy-2'-spirooxetane uridine triphosphate level per million cells at 10 uM after 2 hrs by LC-MS/MS analysis; assay type: ADME, cell-based; procedure, shortened: as §1
[5] = tested on: Hepatocyte; assay: Prodrug conversion in human cryopreserved hepatocytes assessed as 2'-deoxy-2'-spirooxetane uridine triphosphate level per million cells at 10 uM after 8 hrs by LC-MS/MS analysis; assay type: ADME, cell-based; procedure, shortened: as §1
[6] = tested on: Hepatocyte; assay: Prodrug conversion in human primary hepatocytes assessed as 2'-deoxy-2'-spirooxetane uridine triphosphate formation measured at 8 hrs by LC-MS/MS analysis; assay type: ADME, cell-based
Procedure, shortened: (§2)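 Hepatocyte primary cultures followed over time for triphosphate formation in cell lysates: rat and mouse up to 24 h, human up to 96 h.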

[7] = tested on: Hepatocyte; assay: Prodrug conversion in mouse primary hepatocytes assessed as 2'-deoxy-2'-spirooxetane uridine triphosphate formation measured at 8 hrs by LC-MS/MS analysis; assay type: ADME, cell-based; procedure, shortened: as §2
[8] = tested on: Hepatocyte; assay: Prodrug conversion in human hepatocytes assessed as 2'-deoxy-2'-spirooxetane uridine triphosphate formation in presence of pan-CYP inhibitor 1-ABT by LC-MS/MS analysis; assay type: ADME, cell-based
[9] = tested on: Hepatocyte; assay: Drug level in human hepatocytes in presence of CYP3A4 inhibitor ketoconazole by LC-MS/MS analysis; assay type: ADME, cell-based
[10] = tested on: Plasma; assay: Tlast in mouse plasma at 50 mg/kg, po; assay type: ADME, organism-based; conditions: in vivo
Procedure, shortened: (§3)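 Single oral dose of 50 mg/kg formulated in 20% HP-β-cyclodextrin. Prodrug and its triphosphate were measured in plasma and liver (ng/mL or ng/g) over time, and Cmax, tmax, AUC, tlast and t1/2 were derived. For some analytes, data from two independent studies are reported.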

[11] = AUC (0 to infinity) in mouse plasma at 50 mg/kg, po; assay type: ADME, organism-based; design: dose 50 mg/kg, route oral, time infinity
Procedure, shortened: (§4)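 Oral dose 50 mg/kg, formulated in 20% HP-β-cyclodextrin. Prodrug and triphosphate were measured in plasma and liver (ng/mL or ng/g). Parameters derived were Cmax, tmax, AUC0-last, AUC0-inf and t1/2. Some prodrug data come from two independent studies.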

[12] = Ratio of AUC (0 to last) in mouse liver to AUC (0 to last) in mouse plasma; assay type: ADME
Procedure, shortened: (§5)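 Single oral dose of 50 mg/kg in 20% HP-β-cyclodextrin. Prodrug and triphosphate measured in plasma and liver over time (tlast 6–30 h). Half-life, Cmax, tmax and AUC0-last derived; liver/plasma ratio taken from AUC0-last. Prodrug data pooled from two independent studies.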

[13] = tested on: Liver; assay: AUC (0 to infinity) in mouse liver at 50 mg/kg, po; assay type: ADME, organism-based; design: dose 50 mg/kg, route oral, time infinity; conditions: in vivo; procedure, shortened: as §4
[14] = tested on: Liver; assay: AUC (0 to infinity) in mouse liver assessed as 2'-deoxy-2'-spirooxetane uridine triphosphate at 50 mg/kg, po; assay type: ADME, organism-based; design: dose 50 mg/kg, time infinity, route oral; conditions: in vivo; procedure, shortened: as §4
[15] = Ratio of AUC (0 to last) in rat liver to AUC (0 to last) in rat plasma; assay type: ADME; procedure, shortened: as §5
[16] = tested on: Liver; assay: Cmax in rat liver assessed as 2'-deoxy-2'-spirooxetane uridine triphosphate at 50 mg/kg, po; assay type: ADME, organism-based; design: dose 50 mg/kg, route oral; conditions: in vivo
[17] = Cmax in dog liver at 50 mg/kg, po; assay type: ADME, organism-based, Canis lupus familiaris; design: dose 50 mg/kg, route oral
[18] = tested on: Liver; assay: AUC (0 to last) in dog liver at 50 mg/kg, po; assay type: ADME, organism-based, Canis lupus familiaris; conditions: in vivo; procedure, shortened: as §4
[19] = tested on: Liver; assay: Tmax in dog liver assessed as 2'-deoxy-2'-spirooxetane uridine triphosphate at 50 mg/kg, po; assay type: ADME, organism-based, Canis lupus familiaris; conditions: in vivo; procedure, shortened: as §3
[20] = tested on: Hepatocyte; assay: Stability in mouse primary hepatocyte supernatant assessed as parent compound level at 2 uM after 4 to 24 hrs using radiolabeled compound by HPLC analysis; assay type: ADME, cell-based; conditions: hepatocytes
[21] = tested on: Hepatocyte; assay: Drug metabolism in human primary hepatocyte supernatant assessed as 1-[(4aR,6R,7R,7aR)-2-hydroxy-2-oxidodihydro-4H-spiro[furo[3,2-d][1,3,2]dioxaphosphinine-7,2'-oxetan]-6-yl]pyrimidine-2,4(1H,3H)-dione formation at 2 to 62.5 uM after 4 to 24 hrs using radiolabelled compound by HPLC analysis; assay type: ADME, cell-based; conditions: hepatocytes
Procedure, shortened: (§6)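 Fresh primary hepatocyte cultures incubated with tritiated prodrug (5'-[3H]) at 2 and 62.5 µM for 4 and 24 h. Supernatants taken after protein precipitation and profiled by HPLC with radioactivity detection. Cell lysates profiled for metabolites by radio-LC. Cyclic monophosphate also measured by LC/MS/MS.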

[22] = tested on: Hepatocyte; assay: Drug metabolism in mouse primary hepatocyte supernatant assessed as 1-[(4aR,6R,7R,7aR)-2-hydroxy-2-oxidodihydro-4H-spiro[furo[3,2-d][1,3,2]dioxaphosphinine-7,2'-oxetan]-6-yl]pyrimidine-2,4(1H,3H)-dione formation at 2 to 62.5 uM after 4 to 24 hrs using radiolabelled compound by HPLC analysis; assay type: ADME, cell-based; conditions: hepatocytes; procedure, shortened: as §6
[23] = Drug metabolism in dog primary hepatocyte supernatant assessed as 1-((4R,5R,7R,8R)-8-hydroxy-7-(hydroxymethyl)-1,6-dioxaspiro[3.4]octan-5-yl)pyrimidine-2,4(1H,3H)-dione formation at 2 to 62.5 uM after 4 to 24 hrs using radiolabeled compound by HPLC analysis; assay type: ADME, cell-based, Canis lupus familiaris; conditions: hepatocytes
Procedure, shortened: (§7)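 Study A: primary cultured hepatocytes (mouse, rat, dog, human) incubated with 2 or 62.5 µM 5'-[3H]-labelled prodrug for 4 and 24 h. Cell lysates were analysed for triphosphate. Supernatants were protein-precipitated and profiled by HPLC with radioactivity detection. Cyclic monophosphate was also assessed by LC/MS/MS.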

[24] = tested on: Hepatocyte; assay: Stability in rat primary hepatocytes assessed as parent compound level at 2 to 62.5 uM after 24 hrs using radiolabeled compound by LC-MS/MS analysis; assay type: ADME, cell-based
Procedure, shortened: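 Study A: rat primary cultured hepatocytes incubated with 5'-[3H]-labelled prodrug at 2 and 62.5 µM for 4 and 24h; cell lysates profiled by LC with radioactivity detection. Cyclic monophosphate co-eluted with parent and was assessed separately by LC/MS/MS. Duplicate or single measurements.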

[25] = Stability in dog primary hepatocytes assessed as parent compound level at 2 to 62.5 uM after 4 hrs using radiolabeled compound by LC-MS/MS analysis; assay type: ADME, cell-based, Canis lupus familiaris, Hepatocyte; procedure, shortened: as §6
[26] = tested on: Hepatocyte; assay: Drug metabolism in rat primary hepatocytes assessed as ((4R,5R,7R,8R)-5-(2,4-dioxo-3,4-dihydropyrimidin-1(2H)-yl)-8-hydroxy-1,6-dioxaspiro[3.4]octan-7-yl)methyl dihydrogen phosphate formation at 2 to 62.5 uM after 24 hrs using radiolabeled compound by LC-MS/MS analysis; assay type: ADME, cell-based; procedure, shortened: as §6
[27] = Drug metabolism in dog primary hepatocytes assessed as ((4R,5R,7R,8R)-5-(2,4-dioxo-3,4-dihydropyrimidin-1(2H)-yl)-8-hydroxy-1,6-dioxaspiro[3.4]octan-7-yl)methyl dihydrogen phosphate formation at 2 to 62.5 uM after 4 hrs using radiolabeled compound by LC-MS/MS analysis; assay type: ADME, cell-based, Canis lupus familiaris, Hepatocyte; procedure, shortened: as §7

Cytochrome P450 3A4, sequence (P08684 whole entry): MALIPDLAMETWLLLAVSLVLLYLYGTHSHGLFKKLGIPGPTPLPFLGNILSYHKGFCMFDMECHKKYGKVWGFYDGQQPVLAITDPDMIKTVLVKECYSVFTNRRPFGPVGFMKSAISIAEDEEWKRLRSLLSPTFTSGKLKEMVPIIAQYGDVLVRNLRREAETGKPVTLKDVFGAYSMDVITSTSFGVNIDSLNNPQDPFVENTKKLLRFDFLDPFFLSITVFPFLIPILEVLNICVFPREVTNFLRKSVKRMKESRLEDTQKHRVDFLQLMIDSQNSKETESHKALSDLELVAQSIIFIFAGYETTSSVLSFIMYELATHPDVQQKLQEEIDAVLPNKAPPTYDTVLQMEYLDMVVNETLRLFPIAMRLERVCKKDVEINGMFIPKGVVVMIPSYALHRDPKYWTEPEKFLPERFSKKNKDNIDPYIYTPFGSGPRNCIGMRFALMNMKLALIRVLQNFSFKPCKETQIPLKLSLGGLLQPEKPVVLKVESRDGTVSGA

SMILES: CC(C)O[P@@]1(=O)OC[C@H]2O[C@@H](n3ccc(=O)[nH]c3=O)[C@@]3(CCO3)[C@@H]2O1
t1/2 [1]: 3.9 h
CL [2]: 0.058 µL/min
Drug metabolism [3]: 0.519 pmol
Drug metabolism [4]: 0.087 pmol
Drug metabolism [5]: 0.172 pmol
Drug metabolism [6]: metabolite_detected
Drug metabolism [7]: metabolite_detected
Drug metabolism [8]: metabolite_notdetected
Drug uptake [9]: Active
Tlast [10]: 24 h
AUC(0-inf) [11]: 2620 ng·h/mL
Kp [12]: 0.57
AUC [13]: 1706 ng·h/g
AUC [14]: 129396 ng·h/g
Kp [15]: 0.34
Cmax [16]: 73500 ng/g
Cmax [17]: 5030 ng/g
AUClast [18]: 35596 ng·h/g
Tmax [19]: 4 h

Stability [20]: Stable
Drug metabolism [21]: metabolite_detected
Drug metabolism [22]: metabolite_detected
Drug metabolism [23]: metabolite_detected
Stability [24]: Stable
Stability [25]: Stable
Drug metabolism [26]: metabolite_detected
Drug metabolism [27]: metabolite_detected
SMILES: [3H]C1O[P@](=O)(OC(C)C)O[C@@H]2[C@@H]1O[C@@H](n1ccc(=O)[nH]c1=O)[C@@]21CCO1 (some centres not stated)
